Experimental data: ChEMBL document CHEMBL4396941, “Design, synthesis and biological evaluation of benzamide derivatives as novel NTCP inhibitors that induce apoptosis in HepG2 cells” (Bioorg Med Chem Lett, 2019)
Activity calls are given as the source filed them. The rule behind the calls is not given here.

How the values were obtained:
HepG2 = test: Antiproliferative activity against human HepG2 cells assessed as inhibition of cell growth incubated for 24 hrs by MTT assay; assay type: functional, cell-based; conditions: HepG2, 24 h
In short: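 HepG2 cells exposed to a range of concentrations for the stated times, then inhibition rate measured by MTT.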

Hepatitis B virus [1] = test: Antiviral activity against hepatitis B virus infected in human HepG2.2.15 cells assessed as reduction in HBV DNA level incubated for 9 days by real time-PCR analysis; assay type: functional, organism-based
Hepatitis B virus [2] = test: Antiviral activity against hepatitis B virus infected in human HepG2.2.15 cells assessed as reduction in HBeAg secretion at 5 uM incubated for 9 days by ELISA (reference value: 25.13 +/- 1.93 ng/ml); assay type: functional
Hepatitis B virus [3] = test: Antiviral activity against hepatitis B virus infected in human HepG2.2.15 cells assessed as HBsAg secretion at 5 uM incubated for 9 days by ELISA (reference value: 8.41+/- 0.54 ng/ml); assay type: functional
[4] = molecular target: T1, Hepatic sodium/bile acid cotransporter (Homo sapiens, UniProt Q14973); test: Inhibition of human recombinant NTCP expressed in CHO cells assessed as reduction in [3H]taurocholate uptake preincubated for 1 hr by radioactive scintillation counting method; assay type: cell-based
T1 sequence (Q14973 whole entry): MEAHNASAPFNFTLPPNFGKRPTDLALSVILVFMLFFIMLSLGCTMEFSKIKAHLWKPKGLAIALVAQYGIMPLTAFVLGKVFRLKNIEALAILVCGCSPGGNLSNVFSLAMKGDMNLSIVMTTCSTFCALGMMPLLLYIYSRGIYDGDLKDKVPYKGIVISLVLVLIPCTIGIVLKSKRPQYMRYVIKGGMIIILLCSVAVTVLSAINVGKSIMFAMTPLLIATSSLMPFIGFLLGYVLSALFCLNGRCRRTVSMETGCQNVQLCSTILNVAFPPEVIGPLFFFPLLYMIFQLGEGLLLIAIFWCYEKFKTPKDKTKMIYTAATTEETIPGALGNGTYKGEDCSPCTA

[5] = molecular target: T1, Hepatic sodium/bile acid cotransporter; test: Inhibition of NTCP in human hepatocytes assessed as reduction in Na+-dependent [3H]taurocholate uptake measured at 45s following compound addition by liquid scintillation counting method; assay type: cell-based

| SMILES | IC50 (HepG2) | IC50 [4] | IC50 [5] | inhibition (Hepatitis B virus [1]) | Activity (Hepatitis B virus [2]) | Activity (Hepatitis B virus [3]) |
| --- | --- | --- | --- | --- | --- | --- |
| O=C(CNC(=O)c1cccnc1Cl)N/N=C/c1cccc(OCc2ccccc2Cl)c1 | 3.1 µM |  |  | Active | 6.43 ng/mL | 2.05 ng/mL |
| Cc1ccccc1OCC(=O)N/N=C/c1cccc(OCc2ccccc2)c1 | 18.6 µM |  |  |  |  |  |
| CCCNS(=O)(=O)Nc1ncnc(OCCOc2ncc(Br)cn2)c1-c1ccc(Br)cc1 |  | 10 µM |  |  |  |  |
| C[C@H](NC(=O)COc1ccc(S(=O)(=O)N[C@H](C)c2ccccc2)cc1)c1ccccc1 | 35.7 µM |  |  |  |  |  |
| COc1ccccc1Oc1c(NS(=O)(=O)c2ccc(C(C)(C)C)cc2)nc(-c2ncccn2)nc1OCCO [BOSENTAN] |  |  | 30 µM |  |  |  |
| O=C1CC(c2ccccc2)CC(=O)C1=CNCCN1CCN(C(=O)Cc2ccccc2)CC1 (centres undefined) | 70.2 µM |  |  |  |  |  |
| C[C@]1(C(=O)NCCOc2ccc(C3CCCCC3)cc2)CO[C@@H](c2ccccc2)OC1 | 32.9 µM |  |  |  |  |  |
| Cc1sc(NC(=O)CCn2cnc3ccccc3c2=O)nc1-c1ccc(Cl)cc1 | 25.4 µM |  |  |  |  |  |
| O=C(CNC(=O)c1ccc(-c2ccccc2)cc1)N/N=C/c1ccc(OCc2cc3c(cc2Cl)OCO3)cc1 | > 50 µM |  |  |  | 23.8 ng/mL | 7.66 ng/mL |

Now from value to compound, other results behind:

| IC50 (HepG2) | IC50 [4] | IC50 [5] | SMILES | inhibition (Hepatitis B virus [1]) | Activity (Hepatitis B virus [2]) | Activity (Hepatitis B virus [3]) |
| --- | --- | --- | --- | --- | --- | --- |
| > 50 µM |  |  | CCN(CC)c1ccc(/C=N/NC(=O)CNC(=O)c2ccc(C#N)cc2)c(OCc2ccccc2Cl)c1 |  | 24.86 ng/mL | 8.17 ng/mL |
| 16.9 µM |  |  | O=C(CNC(=O)c1cccnc1Cl)N/N=C/c1ccccc1OCc1ccccc1Cl |  | 12.55 ng/mL | 4.08 ng/mL |
| 17.1 µM |  |  | O=C(CNC(=O)c1ccc(F)cc1)N/N=C/c1ccccc1OCc1cc2c(cc1Cl)OCO2 |  | 11.84 ng/mL | 3.98 ng/mL |
| > 50 µM |  |  | CCN(CC)c1ccc(/C=N/NC(=O)CNC(=O)c2ccc(F)cc2)c(OCc2ccccc2Cl)c1 |  | 24.34 ng/mL | 8.04 ng/mL |
| 15.7 µM |  |  | COc1ccc(/C=N/NC(=O)CNC(=O)c2ccc(F)cc2)c(OCc2ccccc2Cl)c1 |  | 13.07 ng/mL | 4.23 ng/mL |
| 28.1 µM |  |  | Cc1ccc(C(=O)NCC(=O)N/N=C/c2ccc(OCc3ccccc3Cl)cc2)cc1 |  | 14.29 ng/mL | 4.83 ng/mL |
| > 50 µM |  |  | COc1ccc(/C=N/NC(=O)CNC(=O)c2ccc(C)cc2)c(OCc2ccccc2Cl)c1 |  | 23.53 ng/mL | 7.94 ng/mL |
| 14.9 µM |  |  | Cc1ccc(C(=O)NCC(=O)N/N=C/c2ccc(OCc3cc4c(cc3Cl)OCO4)cc2)cc1 |  | 11.47 ng/mL | 3.91 ng/mL |
| > 50 µM |  |  | O=C(CNC(=O)c1ccc(-c2ccccc2)cc1)N/N=C/c1ccccc1OCc1ccccc1Cl |  | 24.88 ng/mL | 8.31 ng/mL |
| 47.5 µM |  |  | Cc1ccc(C(=O)NCC(=O)N/N=C/c2cccc(OCc3ccccc3Cl)c2)cc1 |  | 18.09 ng/mL | 5.74 ng/mL |
